Values after ≈ are worked out from the molar mass of the structure shown. Active and inactive are the calls of the source. The calls are words filed in the database; no cut-off is given here.
What was measured:
[1] = tested on: Bacteroides thetaiotaomicron; assay: Bactericidal activity against beta lactamase-positive Bacteroides thetaiotaomicron isolated from intra-abdominal infection and pelvic inflammatory disease patients assessed as bacterial killing at 2 times MIC after 48 hrs by time kill analysis; format: functional
How it was run: (§1)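 Macrodilution time-kill in prereduced brucella broth with 5% laked horse blood, hemin 5 μg/ml and vitamin K1 1 μg/ml, at final inoculum 10^6–10^7 CFU/ml. […] Viable counts were taken at 6, 12, 24 and 48 h on plates incubated 48 h anaerobically. 99.9% kill was taken as bactericidal.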

[2] = tested on: Clostridium cadaveris; assay: Antimicrobial activity against Clostridium cadaveris isolated from intra-abdominal infection and pelvic inflammatory disease patients after 48 hrs by agar dilution method; format: functional
How it was run: (§2)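 CLSI agar dilution on brucella blood agar supplemented with laked sheep blood, hemin and vitamin K. Inocula of about 1 × 10^5 CFU/spot were applied by Steers replicator, and plates were incubated 48 h at 35°C in an anaerobic glove box. MIC was the concentration giving marked growth reduction versus the anaerobic control plate. QC strains were included each run, and β-lactamase was detected by Cefinase disk.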

[3] = tested on: Clostridium paraputrificum; assay: Antimicrobial activity against Clostridium paraputrificum isolated from intra-abdominal infection and pelvic inflammatory disease patients after 48 hrs by agar dilution method; format: functional; how it was run: as §2
[4] = tested on: Prevotella intermedia; assay: Antimicrobial activity against beta lactamase-positive Prevotella intermedia isolated from intra-abdominal infection and pelvic inflammatory disease patients after 48 hrs by time kill analysis; format: functional
How it was run: (§3)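 The MIC was read by inspecting macrodilution time-kill tubes. Vials held prereduced brucella broth with 5% laked horse blood cells, hemin 5 μg/ml and vitamin K1 1 μg/ml. Final inoculum was 10^6–10^7 CFU/ml, prepared inside the anaerobe chamber. Vials were incubated 48 h at 35°C in a shaking water bath.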

[5] = tested on: Finegoldia magna; assay: Bactericidal activity against beta lactamase-positive Finegoldia magna isolated from intra-abdominal infection and pelvic inflammatory disease patients assessed as 99.9% bacterial killing at 2 times MIC after 48 hrs by time kill analysis; format: functional, organism-based; how it was run: as §1
[6] = tested on: Porphyromonas gingivalis; assay: Antimicrobial activity against Porphyromonas gingivalis isolated from intra-abdominal infection and pelvic inflammatory disease patients after 48 hrs by agar dilution method; format: functional; how it was run: as §2
[7] = tested on: Finegoldia magna; assay: Antimicrobial activity against Finegoldia magna isolated from intra-abdominal infection and pelvic inflammatory disease patients after 48 hrs by agar dilution method; format: functional; how it was run: as §2
[8] = tested on: Prevotella intermedia; assay: Antimicrobial activity against beta lactamase-positive Prevotella intermedia isolated from intra-abdominal infection and pelvic inflammatory disease patients after 48 hrs by agar dilution method; format: functional; how it was run: as §2
[9] = tested on: Prevotella bivia; assay: Antimicrobial activity against beta lactamase-positive Prevotella bivia isolated from intra-abdominal infection and pelvic inflammatory disease patients after 48 hrs by agar dilution method; format: functional; how it was run: as §2
[10] = tested on: Bacteroides thetaiotaomicron; assay: Antimicrobial activity against beta lactamase-positive Bacteroides thetaiotaomicron isolated from intra-abdominal infection and pelvic inflammatory disease patients after 48 hrs by agar dilution method; format: functional; how it was run: as §2
[11] = tested on: Parvimonas micra; assay: Antimicrobial activity against Micromonas micros isolated from intra-abdominal infection and pelvic inflammatory disease patients after 48 hrs by agar dilution method; format: functional; how it was run: as §2
[12] = tested on: Prevotella intermedia; assay: Bactericidal activity against beta lactamase-positive Prevotella intermedia isolated from intra-abdominal infection and pelvic inflammatory disease patients assessed as bacterial killing at MIC after 24 hrs by time kill analysis; format: functional
How it was run: (§4)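 Anaerobic macrodilution time-kill. Inoculum from brucella blood plates, prepared and diluted in prereduced brucella broth inside the anaerobe chamber. Final 10^6 to 10^7 CFU/ml in prereduced brucella broth with 5% laked horse blood cells, 5 μg/ml hemin and 1 μg/ml vitamin K1. […] Shaken at 35°C for 48 h. Viable counts taken at 6, 12, 24 and 48 h. 99.9% kill taken as bactericidal.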

[13] = tested on: Bacteroides fragilis; assay: Bactericidal activity against beta lactamase-positive Bacteroides fragilis isolated from intra-abdominal infection and pelvic inflammatory disease patients assessed as bacterial killing at 2 times MIC after 48 hrs by time kill analysis; format: functional; how it was run: as §1
[14] = tested on: Fusobacterium nucleatum; assay: Bactericidal activity against beta lactamase-positive Fusobacterium nucleatum isolated from intra-abdominal infection and pelvic inflammatory disease patients assessed as bacterial killing at 2 times MIC after 48 hrs by time kill analysis; format: functional; how it was run: as §4
[15] = tested on: Phocaeicola vulgatus; assay: Antimicrobial activity against beta lactamase-positive Bacteroides vulgatus isolated from intra-abdominal infection and pelvic inflammatory disease patients after 48 hrs by agar dilution method; format: functional; how it was run: as §2
[16] = tested on: Clostridium perfringens; assay: Antimicrobial activity against Clostridium perfringens isolated from intra-abdominal infection and pelvic inflammatory disease patients after 48 hrs by time kill analysis; format: functional
How it was run: (§5)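 Macrodilution in prereduced brucella broth with 5% laked horse blood cells, 5 μg/ml hemin and 1 μg/ml vitamin K1. Final inoculum 10^6 to 10^7 CFU/ml, prepared inside the anaerobe chamber. Vials incubated 48 h at 35°C in a shaking water bath. MIC read by inspecting the time-kill tubes, alongside an antibiotic-free growth control.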

[17] = tested on: Fusobacterium nucleatum; assay: Bactericidal activity against beta lactamase-positive Fusobacterium nucleatum isolated from intra-abdominal infection and pelvic inflammatory disease patients assessed as bacterial killing at MIC after 24 hrs by time kill analysis; format: functional; how it was run: as §4
[18] = tested on: Prevotella nigrescens; assay: Antimicrobial activity against beta lactamase-positive Prevotella nigrescens isolated from intra-abdominal infection and pelvic inflammatory disease patients after 48 hrs by agar dilution method; format: functional; how it was run: as §2
[19] = tested on: Porphyromonas levii; assay: Antimicrobial activity against Porphyromonas levii isolated from intra-abdominal infection and pelvic inflammatory disease patients after 48 hrs by agar dilution method; format: functional; how it was run: as §2
[20] = tested on: Fusobacterium varium; assay: Antimicrobial activity against Fusobacterium varium isolated from intra-abdominal infection and pelvic inflammatory disease patients after 48 hrs by agar dilution method; format: functional; how it was run: as §2
[21] = tested on: Bacteroides ovatus; assay: Antimicrobial activity against beta lactamase-positive Bacteroides ovatus isolated from intra-abdominal infection and pelvic inflammatory disease patients after 48 hrs by agar dilution method; format: functional; how it was run: as §2
[22] = tested on: Prevotella buccae; assay: Antimicrobial activity against beta lactamase-positive Prevotella buccae isolated from intra-abdominal infection and pelvic inflammatory disease patients after 48 hrs by agar dilution method; format: functional; conditions: Segatella buccae; how it was run: as §2
[23] = tested on: Clostridioides difficile; assay: Antimicrobial activity against Clostridium difficile isolated from intra-abdominal infection and pelvic inflammatory disease patients after 48 hrs by time kill analysis; format: functional; how it was run: as §5
[24] = tested on: Finegoldia magna; assay: Bactericidal activity against beta lactamase-positive Finegoldia magna isolated from intra-abdominal infection and pelvic inflammatory disease patients assessed as bacterial killing at MIC after 24 hrs by time kill analysis; format: functional; how it was run: as §4
[25] = tested on: Clostridioides difficile; assay: Bactericidal activity against Clostridium difficile isolated from intra-abdominal infection and pelvic inflammatory disease patients assessed as bacterial killing at 2 times MIC after 48 hrs by time kill analysis; format: functional; how it was run: as §1
[26] = tested on: Finegoldia magna; assay: Bactericidal activity against beta lactamase-positive Finegoldia magna isolated from intra-abdominal infection and pelvic inflammatory disease patients assessed as bacterial killing at 2 times MIC after 48 hrs by time kill analysis; format: functional; how it was run: as §4
[27] = tested on: Anaerococcus tetradius; assay: Antimicrobial activity against Anaerococcus tetradius isolated from intra-abdominal infection and pelvic inflammatory disease patients after 48 hrs by agar dilution method; format: functional; how it was run: as §2
[28] = tested on: Bacteroides thetaiotaomicron; assay: Bactericidal activity against beta lactamase-positive Bacteroides thetaiotaomicron isolated from intra-abdominal infection and pelvic inflammatory disease patients assessed as bacterial killing at MIC after 24 hrs by time kill analysis; format: functional; how it was run: as §1
[29] = tested on: Finegoldia magna; assay: Antimicrobial activity against beta lactamase-positive Finegoldia magna isolated from intra-abdominal infection and pelvic inflammatory disease patients after 48 hrs by time kill analysis; format: functional; how it was run: as §3
[30] = tested on: Paeniclostridium sordellii; assay: Antimicrobial activity against Clostridium sordellii isolated from intra-abdominal infection and pelvic inflammatory disease patients after 48 hrs by agar dilution method; format: functional; conditions: Paraclostridium sordellii; how it was run: as §2

`C[C@@H](O)[C@H]1C(=O)N2C(C(=O)O)=C(S[C@@H]3CN[C@H](C(=O)N(C)C)C3)[C@H](C)[C@H]12` [MEROPENEM] showed an Activity [1] of 99%, an MIC [2] of 0.03 µg/mL (≈ 0.0782 µM) and an MIC [3] of 0.25 µg/mL (≈ 0.652 µM). For the same compound, the MIC [4] was 0.03 µg/mL (≈ 0.0782 µM), the Activity [5] was “inactive” and the MIC [6] was at most 0.016 µg/mL. For the same compound, the MIC [7] was 0.06 µg/mL (≈ 0.156 µM), the MIC50 [7] was 0.06 µg/mL (≈ 0.156 µM) and the MIC90 [7] was 0.125 µg/mL (≈ 0.326 µM). For the same compound, the MIC50 [8] was 0.03 µg/mL (≈ 0.0782 µM), the MIC90 [8] was 0.125 µg/mL (≈ 0.326 µM) and the MIC50 [9] was 0.06 µg/mL (≈ 0.156 µM). The MIC90 [9] was 0.125 µg/mL (≈ 0.326 µM), the MIC50 [10] was 0.25 µg/mL (≈ 0.652 µM) and the MIC90 [10] was 0.5 µg/mL (≈ 1.3 µM). The MIC [11] was 0.03 µg/mL (≈ 0.0782 µM), the MIC50 [11] was 0.03 µg/mL (≈ 0.0782 µM) and the MIC90 [11] was 0.25 µg/mL (≈ 0.652 µM). The Activity [12] was 90%, the Activity [13] was 99% and the Activity [14] was 99%. For the same compound, the MIC50 [15] was 0.25 µg/mL (≈ 0.652 µM), the MIC90 [15] was 1 µg/mL (≈ 2.61 µM) and the MIC [16] was 0.03 µg/mL (≈ 0.0782 µM). For the same compound, the Activity [17] was 90%, the MIC50 [18] was 0.03 µg/mL (≈ 0.0782 µM) and the MIC90 [18] was 0.06 µg/mL (≈ 0.156 µM). For the same compound, the MIC [19] was at most 0.016 µg/mL, the MIC50 [20] was 0.125 µg/mL (≈ 0.326 µM) and the MIC90 [20] was 0.25 µg/mL (≈ 0.652 µM). The MIC [21] was 0.25 µg/mL (≈ 0.652 µM), the MIC50 [21] was 0.25 µg/mL (≈ 0.652 µM) and the MIC90 [21] was 0.5 µg/mL (≈ 1.3 µM). It also gave an MIC [22] of 0.06 µg/mL (≈ 0.156 µM), an MIC50 [22] of 0.06 µg/mL (≈ 0.156 µM) and an MIC90 [22] of 0.06 µg/mL (≈ 0.156 µM). For the same compound, the MIC [23] was 1 µg/mL (≈ 2.61 µM), the Activity [24] was 90% and the Activity [25] was 99%. The Activity [26] was 99%, the MIC [27] was 0.03 µg/mL (≈ 0.0782 µM) and the MIC50 [27] was 0.03 µg/mL (≈ 0.0782 µM). The Activity [28] was 90%, the MIC [29] was 0.06 µg/mL (≈ 0.156 µM) and the MIC [30] was 0.06 µg/mL (≈ 0.156 µM).

`C[C@@H](O)[C@H]1C(=O)N2C(C(=O)O)=C(S[C@@H]3CN[C@H](CNS(N)(=O)=O)C3)[C@H](C)[C@H]12` [DORIPENEM] was tested, and the Activity [1] was 99%, the MIC [2] was 0.03 µg/mL (≈ 0.0713 µM) and the MIC [3] was 0.25 µg/mL (≈ 0.595 µM). For the same compound, the MIC [4] was 0.06 µg/mL (≈ 0.143 µM), the Activity [5] was “inactive” and the MIC [6] was at most 0.016 µg/mL. The MIC [7] was 0.06 µg/mL (≈ 0.143 µM), the MIC50 [7] was 0.06 µg/mL (≈ 0.143 µM) and the MIC90 [7] was 0.125 µg/mL (≈ 0.297 µM). The MIC50 [8] was 0.03 µg/mL (≈ 0.0713 µM), the MIC90 [8] was 0.125 µg/mL (≈ 0.297 µM) and the MIC [9] was 0.06 µg/mL (≈ 0.143 µM). The MIC50 [9] was 0.06 µg/mL (≈ 0.143 µM), the MIC90 [9] was 0.125 µg/mL (≈ 0.297 µM) and the MIC [10] was 0.25 µg/mL (≈ 0.595 µM). For the same compound, the MIC50 [10] was 0.25 µg/mL (≈ 0.595 µM), the MIC90 [10] was 0.5 µg/mL (≈ 1.19 µM) and the MIC [11] was at most 0.016 µg/mL. The MIC50 [11] was at most 0.016 µg/mL, the MIC90 [11] was 0.06 µg/mL (≈ 0.143 µM) and the Activity [12] was 90%. For the same compound, the Activity [13] was 99%, the Activity [14] was 99% and the MIC50 [15] was 0.25 µg/mL (≈ 0.595 µM). The MIC90 [15] was 1 µg/mL (≈ 2.38 µM), the MIC [16] was 0.03 µg/mL (≈ 0.0713 µM) and the Activity [17] was 90%. For the same compound, the MIC50 [18] was 0.03 µg/mL (≈ 0.0713 µM), the MIC90 [18] was 0.06 µg/mL (≈ 0.143 µM) and the MIC [19] was 0.03 µg/mL (≈ 0.0713 µM). For the same compound, the MIC50 [20] was 0.125 µg/mL (≈ 0.297 µM), the MIC90 [20] was 0.125 µg/mL (≈ 0.297 µM) and the MIC [21] was 0.25 µg/mL (≈ 0.595 µM). For the same compound, the MIC50 [21] was 0.25 µg/mL (≈ 0.595 µM), the MIC90 [21] was 1 µg/mL (≈ 2.38 µM) and the MIC [22] was 0.06 µg/mL (≈ 0.143 µM). The MIC50 [22] was 0.06 µg/mL (≈ 0.143 µM), the MIC90 [22] was 0.125 µg/mL (≈ 0.297 µM) and the MIC [23] was 1 µg/mL (≈ 2.38 µM). The Activity [24] was 90%, the Activity [25] was 99% and the Activity [26] was 99%. It also gave an MIC50 [27] of 0.03 µg/mL (≈ 0.0713 µM), an Activity [28] of 90% and an MIC [29] of 0.06 µg/mL (≈ 0.143 µM). For the same compound, the MIC [30] was 0.03 µg/mL (≈ 0.0713 µM).

Reference: ChEMBL document CHEMBL1151448, “Comparative antianaerobic activities of doripenem determined by MIC and time-kill analysis” (2008)
